MrgX1 ag = agonists of human MrgX1 receptor, primary screen, HEK293 cells, Fluo-4 calcium flux | Fluo-4 calcium fluorescence, agonist mode; hits give high values | B-score at 10 µM | 310,000 tested, 0.44% active | AID 588627, 2011;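 active = calcium response B-score plate-corrected fluorescence ratio at least 3 library SD, with starting fluorescence B-score inside 5 SD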
Target sequence (Q96LB2 whole entry, looked up): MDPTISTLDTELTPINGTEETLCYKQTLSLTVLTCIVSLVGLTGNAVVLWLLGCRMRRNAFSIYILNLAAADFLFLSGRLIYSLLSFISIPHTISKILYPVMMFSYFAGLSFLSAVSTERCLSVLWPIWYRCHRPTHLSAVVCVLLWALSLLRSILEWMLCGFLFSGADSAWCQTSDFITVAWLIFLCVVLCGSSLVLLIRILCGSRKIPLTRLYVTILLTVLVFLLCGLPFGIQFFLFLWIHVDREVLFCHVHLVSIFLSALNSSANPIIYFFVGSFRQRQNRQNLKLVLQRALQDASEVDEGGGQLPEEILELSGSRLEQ
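Test system: HEK293 cells stably expressing human MrgX1 receptor; amount: 15,000 cells per well; doses: compound delivered in addition one of three; times: overnight plating before 1 h dye loading; detection: Fluo-4 NW calcium-flux fluorescence, kinetic read; read-out basis: B-scored fluorescence response ratio; controls: positive and negative controls per plate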
RGS4 block = RGS4 inhibitors, primary screen, cell-based, HEK293 M3R inducible RGS4, calcium flux; Regulator of G-protein signaling 4 (Homo sapiens), P49798; Fluo-4 calcium flux; hits give high values; triggered by carbachol at its EC20; B-score at 10 µM; 310,000 tested, 0.45% active; AID 463165, 2010;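 active = B-score, a plate-corrected calcium signal, over three deviations above library mean, with baseline fluorescence within five deviations of library mean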;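 note: RGS4 expression induced by doxycycline in cells with stable M3 receptor; B-score is computed from the integrated fluorescence ratio over baseline after carbachol; higher B-score means a larger calcium signal and so more RGS4 inhibition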
Target sequence (P49798 whole entry, looked up): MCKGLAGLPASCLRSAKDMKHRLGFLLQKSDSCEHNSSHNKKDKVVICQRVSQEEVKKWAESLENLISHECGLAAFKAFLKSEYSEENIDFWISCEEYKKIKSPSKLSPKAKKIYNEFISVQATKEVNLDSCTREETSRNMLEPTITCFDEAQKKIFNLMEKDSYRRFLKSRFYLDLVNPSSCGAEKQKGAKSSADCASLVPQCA
RGS4 act = RGS4 potentiators or activators, primary screen, cell-based, HEK293 M3R inducible RGS4, calcium flux; 310,000 tested, 0.92% active; carbachol calcium flux Fluo4; hits give low values; B-score at 10 µM;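 active = B-score of the integrated calcium signal more than 4 SD below the library mean, with starting fluorescence not abnormally high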;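 note: negative B-score means reduced calcium response which marks RGS4 activation or potentiation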
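Material: M3R-expressing HEK293 line, RGS4 induced by doxycycline | Schedule: Overnight RGS4 induction, 30 min dye load 37 °C, 20 min compound RT | Measured by: Fluo4 fluorescence kinetic imaging of calcium | Read-out: Integrated calcium ratio converted to B score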
MrgX1 PAM = positive allosteric modulators of MrgX1, primary screen, HEK293 cells, Fluo-4 calcium flux; B-score at 10 µM; 310,000 tested, 0.63% active; Mas-related G-protein coupled receptor member X1 (Homo sapiens), Q96LB2; FDSS; hits give high values;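 active = plate-corrected calcium response at least 3 library SD above typical, normal starting fluorescence, not activating the receptor alone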;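 note: compound read alongside a low EC10 to EC30 dose of BAM8-22 agonist; peak minus trough fluorescence over baseline measured at the second addition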
MrgX1 antag = antagonists of human MrgX1 receptor, primary screen, HEK293 cells, Fluo-4 calcium flux. Mas-related G-protein coupled receptor member X1 (Homo sapiens), Q96LB2. BAM8-22 antagonism; hits give low values. B-score at 10 µM. 310,000 tested, 1.3% active;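 active = calcium-response B-score plate-corrected more than 3 library SD below zero, starting fluorescence within 5 deviations, no agonist response on first addition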;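 note: peak minus trough fluorescence over baseline after final BAM8-22 challenge near maximal dose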
RGS4 act valid = reduced carbachol calcium response, RGS4-induced M3R cells, confirmation, RGS4 activator project, cell-based, HEK293 M3R/RGS4 inducible, calcium flux, duplicate | inhibition, % at 10 µM | carbachol calcium flux Fluo4 | shares compounds with RGS4 act | 1,100 tested, 89% active;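 active = inhibition above 3 SD of the buffer control wells, cut at about 41% in these data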;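 note: signal is the integrated peak-minus-minimum Fluo4 fluorescence over baseline ratio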
M3R Ca counter = activity in cells without induced RGS4 expression | shares compounds with RGS4 act | HEK293 M3R non-induced RGS4, Fluo4 calcium flux; after carbachol challenge at its EC90 | inhibition, % at 10 µM | 1,100 tested, 82% active | AID 602283;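 active = inhibition exceeding 3 SD of buffer-only control wells, cut at about 26% in these data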;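 note: percent drop in integrated peak-minus-baseline over baseline Fluo4 ratio after carbachol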
MrgX1 ag confirm = MrgX1 receptor agonists, duplicate retest, confirmation, HEK293 cells, Fluo-4 calcium flux | 600 tested, 78% active | Fluo-4 calcium fluorescence, FDSS | activation, % at 10 µM | AID 602412, 2012 | shares compounds with MrgX1 ag;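 active = calcium signal rise, corrected for plate position, at least 3 library SD high, with starting brightness within 5 such deviations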
MrgX1 allo conf = MrgX1 positive allosteric modulators, duplicate retest, confirmation, HEK293 cells, Fluo-4 calcium flux. shares compounds with MrgX1 PAM. Fluo-4 calcium fluorescence, FDSS. activation (ratio percentage), % at 10 µM. 1,200 tested, 13% active. AID 602413, 2012;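 active = ratio at least 3 SD above the weak peptide control, stable starting fluorescence, no direct agonism earlier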;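 note: compound followed by low BAM8-22 agonist challenge near EC20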
MrgX1 ant reconf = MrgX1 receptor antagonists, duplicate retest, confirmation, HEK293 cells, Fluo-4 calcium flux; remaining BAM8-22 calcium response % of control (hits give low values), % at 10 µM; AID 602420, 2012; shares compounds with MrgX1 antag; 2,300 tested, 19% active; BAM8-22 calcium flux; hits give low values;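 active = remaining agonist calcium response no higher than 100% minus 3 SD of agonist-only control wells, with starting fluorescence near control levels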;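 note: agonist BAM8-22 given at a near maximal EC90 to ECmax level; peak minus minimum fluorescence divided by baseline after agonist addition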
HEK293 Ca flux = nonspecific calcium signal in parental HEK293, confirmation, counter-screen for MrgX1 antagonist project, parental HEK293 cells, Fluo-4 calcium flux | Fluo-4 calcium fluorescence, FDSS | fluorescence ratio F(max-min)/F0 at 10 µM | shares compounds with MrgX1 antag | AID 624111, 2012 | 4,000 tested, 2% active;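 active = duplicate-averaged calcium fluorescence ratio at least three times the standard deviation of buffer wells, a nonspecific response in parental cells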
HEK293 Ca counter = calcium response in parental HEK293 cells, primary screen, counter-screen for MrgX1 allosteric activator project, cell-based, Fluo-4 calcium flux, duplicate | AID 624114, 2012 | fluorescence ratio F(max-min)/F0 at 10 µM | 4,000 tested, 0.4% active | shares compounds with MrgX1 antag | Fluo-4 fluorescence ratio; hits give high values;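 active = calcium fluorescence ratio, averaged over duplicates, at least 3 SD of the buffer-well ratio, meaning a nonspecific response in receptor-free cells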;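 note: untransfected parental HEK293 lacking MrgX1 used as counterscreen for MrgX1 allosteric activators; fluorescence change taken during the second addition on a kinetic imager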
HEK293 Ca cntr2 = calcium response in parental HEK293 cells, primary screen, counter-screen for MrgX1 agonist project, cell-based, Fluo-4 calcium flux, duplicate, agonist mode | shares compounds with MrgX1 antag | Fluo-4 calcium fluorescence (FDSS); hits give high values | fluorescence ratio F(max-min)/F0 at 10 µM | 4,000 tested, 8.7% active;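 active = calcium fluorescence ratio at least three times the spread of buffer wells, meaning a non-specific response in parental cells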
Numbers stand for hits; - = inactive; . = no result shown. In the library only some 3.5% were active in any assay of this set; here they are far more common.

SMILES	MrgX1 ag	RGS4 block	RGS4 act	MrgX1 PAM	MrgX1 antag	RGS4 act valid	M3R Ca counter	MrgX1 ant reconf	HEK293 Ca flux	HEK293 Ca counter	HEK293 Ca cntr2	others
COc1cccc(-c2csc(N3CCN(C(=O)Nc4ccc(Cl)cc4)CC3)n2)c1	-	-	-8.42	-	-6.09	87.0	55.8	74.5%	-	-	-
COc1ccccc1C(=O)Nc1nc(-c2ccc(S(=O)(=O)N3CCOCC3)cc2)cs1	-	-	-9.56	-	-8.35	91.5	58.3	51.5%	-	-	-
CCOC(=O)Cc1csc(NC(=O)c2sc3nc4c(C)cc(C)cc4cc3c2N)n1	-	-	-8.6	-	-9.24	83.5	63.3	-	-	-	-
Cc1ccc(O)c(C(=O)c2cnc3c(c2)COc2ccccc2-3)c1	-	-	-9.29	-	-10.1	85.5	88.3	-	-	-	-
CCN1C(=O)CS/C1=N\S(=O)(=O)c1ccc(Cl)cc1	-	-	-	-	-	.	.	.	.	.	.
O=[N+]([O-])c1cnc2ccccc2c1	-	-	-	-	-	.	.	.	.	.	.
CS(=O)(=O)c1sc(C#N)c2c1C(=O)CC(c1ccccc1)C2 (centres undefined)	36.6	-	-9.02	-	-	53.0	-	.	-	-	52.8	MrgX1 ag confirm=257.0%
Cc1cccc(C)c1NC(=S)NCc1ccncc1	-	-	-	-	-	.	.	.	.	.	.
CCN(CC)CC#CCC(O)(c1ccccc1)C1CCCC1 (centres undefined)	-	-	-7.92	-	-8.7	94.0	90.8	-	-	-	-
C/C(O)=C(/C#N)c1nc2ccccc2[nH]1	-	-	-	-	-	.	.	.	.	.	.
COCCCNC(=S)N1CCN(c2nc(-c3ccc(F)cc3)cs2)CC1	-	-	-	-	-	.	.	.	.	.	.
Cc1ccc(OCc2ccc(C(=O)N3CCCC3)o2)cc1C	-	-	-7.88	-	-5.32	73.0	83.8	72.6%	-	-	-
Cc1ccc(C(=O)CC(=O)c2ccccc2)cc1	-	-	-	-	-	.	.	.	.	.	.
CCn1cc(C=C2C(=O)c3ccccc3C2=O)c2ccccc21	.	-	-	.	.	.	.	.	.	.	.
COc1ccc(-c2nc(NC(=O)c3[nH]c(C)c(C(C)=O)c3C)sc2C)cc1	-	-	-11.4	-	-8.53	92.5	91.8	52.5%	-	-	-
CCCn1c(SCC(=O)Nc2nnc(C(C)C)s2)nc2c1c(=O)n(C)c(=O)n2C	-	-	-	-	-	.	.	.	.	.	.
CCOC(=O)c1cnc2c(C)cccc2c1NCc1ccco1	-	-	-12.1	7.57	-	92.0	94.3	.	-	-	-	MrgX1 allo conf=-
O=C(c1ccco1)N1CCN(C(=O)C2Cc3ccccc3CN2S(=O)(=O)c2ccc(F)cc2)CC1 (centres undefined)	-	-	-	-	-	.	.	.	.	.	.
CC(C)c1nnc(NC(=O)CCC(=O)N2CCN(c3ccc(F)cc3)CC2)s1	-	-	-	-	-	.	.	.	.	.	.
COC(=O)c1cc(OC)c(OC)cc1NC(=S)N1CCN(C)CC1	-	-	-	-	-	.	.	.	.	.	.
CCN(CC)CCOC(=O)c1c(C)oc2ccc(OC)cc12	-	-	-7.83	-	-5.17	67.0	83.8	-	-	-	-
CC(OC(=O)c1cc2sccc2n1C)C(=O)NCc1ccco1 (centres undefined)	-	-	-	-	-	.	.	.	.	.	.
CNS(=O)(=O)c1cccc(C(=O)OCc2cc(=O)oc3c(C)c(O)ccc23)c1	-	-	-8.18	-	-9.44	85.0	70.3	54.1%	-	-	-
Cc1cc(-c2cccs2)c2c(N)c(C(=O)c3ccc4c(c3)OCO4)sc2n1	-	-	-7.94	-	-8.28	93.0	96.3	-	0.653	-	-
O=S(=O)(Nc1cc2nc3ccccc3nc2n1Cc1ccccc1)c1ccc(Cl)cc1	44.6	-	-14.3	-	-	94.0	88.3	.	0.037	-	-	MrgX1 ag confirm=-
